Results as given in ChEMBL document CHEMBL1148008, “Antimicrobial and cytotoxic activity of agelasine and agelasimine analogs” (Bioorg Med Chem, 2007).
pIC50: −log10 of the molar value. Values after ≈ are worked out from the molar mass of the structure shown.

Key:
[1] = Cytotoxicity against RPMI 8226/s cells; type: functional, cell-based; conditions: Homo sapiens, RPMI8226/S
Summary of the method: (§1)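 Fluorometric microculture cytotoxicity assay (FMCA) read-out; IC50 values reported.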

[2] = tested on: Pichia kudriavzevii; assay: Antifungal activity against Candida krusei ATCC 6258; type: functional
[3] = tested on: ACHN; assay: Cytotoxicity against ACHN cells; type: functional, cell-based; conditions: Homo sapiens; summary of the method: as §1
[4] = tested on: Mycobacterium tuberculosis; assay: Antimicrobial activity against Mycobacterium tuberculosis after 20 hrs by broth microdilution method; type: functional
[5] = tested on: U-937/GTB; assay: Cytotoxicity against U937 GTB cells; type: functional, cell-based; conditions: Homo sapiens; summary of the method: as §1
[6] = Cytotoxicity against CEM/s cells; type: functional, cell-based; conditions: Homo sapiens; summary of the method: as §1
[7] = tested on: Mycobacterium tuberculosis; assay: Antimicrobial activity against Mycobacterium tuberculosis at 6.25 ug/mL after 20 hrs by broth microdilution method; type: functional
[8] = tested on: Escherichia coli; assay: Antibacterial activity against Escherichia coli ATCC 25922 after 20 hrs by broth microdilution method; type: functional; conditions: ATCC 25922, 20 h
Summary of the method: (§2)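 Strains grown 24 h at 35 °C on tryptone-soya agar. Colonies suspended in saline to 0.5 McFarland, then diluted 1:10 in Mueller-Hinton broth (~10⁷ CFU/mL). Inoculum added to twofold dilutions in broth (final 0.125–32 µg/mL) in triplicate. Incubated aerobically at 35 °C for 20 h. MIC is the lowest concentration giving complete growth inhibition. Repeated at least once; gentamycin/streptomycin served as QC.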

[9] = tested on: Staphylococcus aureus; assay: Antibacterial activity against Staphylococcus aureus ATCC 25923 after 20 hrs by broth microdilution method; type: functional; summary of the method: as §2
[10] = tested on: Bacteroides thetaiotaomicron; assay: Antibacterial activity against Bacteroides thetaiotaomicron after 20 hrs by broth microdilution method; type: functional
[11] = tested on: Bacteroides fragilis; assay: Antibacterial activity against Bacteroides fragilis after 20 hrs by broth microdilution method; type: functional

| Compound | pIC50 [1] | MIC [2] [µg/mL] | pIC50 [3] | MIC [4] [µg/mL] | pIC50 [5] | pIC50 [6] | inhibition at 6.25 µg/mL [7] [%] | MIC [8] [µg/mL] | MIC ([9]; ATCC 25923, 20 h) [µg/mL] | MIC [9] [µg/mL] | MIC [10] [µg/mL] | MIC [11] [µg/mL] |
| --- | --- | --- | --- | --- | --- | --- | --- | --- | --- | --- | --- | --- |
| CC(C)=CCC/C(C)=C/CC/C(C)=C/CC/C(C)=C/Cn1cnc2ncnc(N)c21 | 5.56 | > 16 | 5.14 | 1.56 (≈ 3.83 µM) | 5.44 | 5.54 | 99 | > 32 | > 32 | – | – | – |
| CO/N=c1\[nH]cnc2c1[n+](C/C=C(\C)CC/C=C(\C)CC/C=C(\C)CCC=C(C)C)cn2Cc1ccccc1 | 5.98 | – | 5.47 | 1.56 | 5.97 | 5.65 | 99 | > 32 | > 32 | – | – | – |
| C/C(=C\C[n+]1cn(C)c2nc[nH]/c(=N\OCc3ccccc3)c21)CCCC(C)CCCC(C)CCCC(C)C (centres undefined) | 5.15 | – | 4.69 | – | 4.97 | 5.20 | 72 | > 32 | > 32 | – | – | – |
| CC(C)=CCC/C(C)=C/CC/C(C)=C/CC/C(C)=C/Cn1cnc2c1C(=N)N(C)CN2C | 5.60 | 16 (≈ 36.6 µM) | 5.29 | 3.13 (≈ 7.15 µM) | 5.47 | 5.50 | 99 | > 32 | 16 (≈ 36.6 µM) | – | – | – |
| GENTAMICIN | – | – | – | – | – | – | – | – | – | 0.1 | – | – |
| C=CCn1c[n+](C/C=C(\C)CC/C=C(\C)CC/C=C(\C)CCC=C(C)C)c2/c(=N/OC)[nH]cnc21 | 5.90 | – | 5.34 | 3.13 | 5.86 | 5.53 | 100 | > 32 | > 32 | – | – | – |
| CC(C)=CCC/C(C)=C/CC/C(C)=C/CC/C(C)=C/C[n+]1cn(C)c2nc[nH]/c(=N\OC(C)(C)C)c21 | 5.68 | 2 | 5.08 | 3.13 | 5.31 | 5.41 | 100 | > 32 | 24 | – | – | – |
| C/C(=C\C[n+]1cn(C)c2ncnc(N)c21)CCCC(C)CCCC(C)CCCC(C)C (centres undefined) | 5.62 | – | 4.95 | 6.25 | 5.50 | 5.24 | 99 | > 32 | 4 | – | – | – |
| CC(C)=CCC/C(C)=C/CC/C(C)=C/CC/C(C)=C/C[n+]1cn(C(c2ccccc2)c2ccccc2)c2nc[nH]/c(=N\OCc3ccccc3)c21 | 4.23 | – | 4.76 | – | 5.37 | 5.04 | 78 | > 32 | 8 | – | – | – |
| C/N=c1\ncn(C)c2ncn(C/C=C(\C)CC/C=C(\C)CC/C=C(\C)CCC=C(C)C)c12 | < 4.10 | – | < 4.10 | 3.13 (≈ 7.18 µM) | < 4.10 | < 4.10 | 94 | 16 (≈ 36.7 µM) | 3 (≈ 6.89 µM) | – | – | – |
| CC(C)=CCC/C(C)=C/CC/C(C)=C/CC/C(C)=C/Cn1cnc2c1C(=N)NCN2C | 4.74 | – | < 4.10 | – | < 4.10 | 4.66 | 99 | 16 (≈ 37.8 µM) | 8 (≈ 18.9 µM) | – | – | – |
| CC(C)=CCC/C(C)=C/CC/C(C)=C/CC/C(C)=C/Cn1cnc2nc[nH]/c(=N\OCc3ccccc3)c21 | 4.96 | – | 4.56 | – | 4.95 | 4.69 | 40 | > 32 | > 32 | – | – | – |
| Cn1cnc(=N)c2c1ncn2Cc1ccccc1 | – | – | – | – | – | – | 0 | – | – | – | – | – |
| Cc1ncc([N+](=O)[O-])n1CCO [METRONIDAZOLE] | – | – | – | – | – | – | – | – | – | – | 1 (≈ 5.84 µM) | 0.5 (≈ 2.92 µM) |
| CO/N=c1\[nH]cnc2ncn(C/C=C(\C)CC/C=C(\C)CC/C=C(\C)CCC=C(C)C)c12 | 5.52 | – | 4.74 | – | 5.48 | 5.24 | 74 | > 32 | > 32 | – | – | – |
| Cn1c[n+](Cc2ccccc2)c2c(N)ncnc21.[Cl-] | < 4.10 | – | < 4.10 | – | < 4.10 | < 4.10 | 0 | > 32 | > 32 | – | > 32 | > 32 |
| CC(C)=CCC/C(C)=C/CC/C(C)=C/CC/C(C)=C/Cn1cnc2c1c(=N)ncn2C | 5.17 | 2 (≈ 4.74 µM) | 4.91 | – | 5.19 | 5.11 | 84 | 8 (≈ 19 µM) | 4 (≈ 9.49 µM) | – | – | – |
| Cn1cc[n+](Cc2ccccc2)c1 | – | – | – | – | – | – | 19 | – | – | – | – | – |
| CO/N=c1\[nH]cnc2c1[n+](C/C=C(\C)CCC=C(C)C)cn2C | 4.74 | – | < 4.10 | – | 4.76 | 4.56 | – | > 32 | > 32 | – | – | – |
| Cn1c[n+](Cc2ccccc2)c2/c(=N/OCc3ccccc3)[nH]cnc21 | – | – | – | – | – | – | 0 | – | – | – | – | – |

| Compound | pIC50 [1] | MIC [2] [µg/mL] | pIC50 [3] | MIC [4] [µg/mL] | pIC50 [5] | pIC50 [6] | inhibition at 6.25 µg/mL [7] [%] | MIC [8] [µg/mL] | MIC ([9]; ATCC 25923, 20 h) [µg/mL] | MIC [9] [µg/mL] | MIC [10] [µg/mL] | MIC [11] [µg/mL] |
| --- | --- | --- | --- | --- | --- | --- | --- | --- | --- | --- | --- | --- |
| CO/N=c1\[nH]cnc2c1[n+](C/C=C(\C)CCCC(C)CCCC(C)CCCC(C)C)cn2C (centres undefined) | 5.43 | – | 4.77 | – | 5.27 | 5.10 | 56 | > 32 | > 32 | – | – | – |
| CC(=O)O[C@H]1C(=O)[C@@]2(C)[C@H]([C@H](OC(=O)c3ccccc3)[C@]3(O)C[C@H](OC(=O)[C@H](O)[C@@H](NC(=O)c4ccccc4)c4ccccc4)C(C)=C1C3(C)C)[C@]1(OC(C)=O)CO[C@@H]1C[C@@H]2O [PACLITAXEL] | 8.15 | – | 4.50 | – | 8.23 | 8.15 | – | – | – | – | – | – |
| CC(C)=CCC/C(C)=C/CC/C(C)=C/CC/C(C)=C/C[n+]1cnc2c(ncn2C)c1N.[Br-] | 4.73 | – | < 4.10 | – | 4.40 | 4.68 | 72 | > 32 | 8 | – | – | – |
| C=CC[n+]1cn(C)c2nc[nH]/c(=N\OC)c21 | < 4.10 | – | < 4.10 | – | < 4.10 | < 4.10 | – | > 32 | > 32 | – | – | – |
| Cn1c[n+](Cc2ccccc2)c2/c(=N/OC(C)(C)C)[nH]cnc21 | – | – | – | – | – | – | 53 | – | – | – | – | – |
| CC(C)=CCC/C(C)=C/CC/C(C)=C/CC/C(C)=C/C[n+]1cn(CCC#N)c2nc[nH]/c(=N\OCc3ccccc3)c21 | 5.02 | – | 4.41 | – | 4.62 | 4.72 | 86 | > 32 | > 32 | – | – | – |
| CO[C@H]1/C=C/O[C@@]2(C)Oc3c(C)c(O)c4c(O)c(c(/C=N/N5CCN(C)CC5)c(O)c4c3C2=O)NC(=O)/C(C)=C\C=C\[C@H](C)[C@H](O)[C@@H](C)[C@@H](O)[C@@H](C)[C@H](OC(C)=O)[C@@H]1C [RIFAMPIN] | – | – | – | 0.25 (≈ 0.304 µM) | – | – | – | – | – | – | – | – |
| CO/N=c1\[nH]cnc2c1[n+](Cc1ccccc1)cn2C | < 4.10 | – | < 4.10 | – | < 4.10 | < 4.10 | 4 | > 32 | > 32 | – | – | – |
| Cn1cnc2c(N)[n+](Cc3ccccc3)cnc21.[Br-] | – | – | – | – | – | – | 0 | > 32 | > 32 | – | – | – |
| CO/N=c1\[nH]cnc2c1[n+](C/C=C(\C)CC/C=C(\C)CC/C=C(\C)CCC=C(C)C)cn2C(c1ccccc1)c1ccccc1 | 5.59 | – | 5.32 | 3.13 | 5.71 | 5.45 | 99 | > 32 | 8 | – | – | – |
| CC(C)=CCC/C(C)=C/CC/C(C)=C/CC/C(C)=C/C[n+]1cn(C)c2ncnc(N)c21 | 5.55 | > 16 | 4.69 | – | 5.50 | 5.51 | – | > 32 | 32 | – | – | – |
| CO/N=c1\[nH]cnc2c1[n+](C/C=C(\C)CC/C=C(\C)CCC1CCCCC1)cn2C | – | – | – | – | – | – | – | 16 | 6 | – | – | – |
| CO/N=c1\[nH]cnc2c1[n+](C/C=C(\C)CC/C=C(\C)CC/C=C(\C)CCC=C(C)C)cn2CCC#N | 5.40 | – | 4.94 | > 6.25 | 5.48 | 5.27 | 100 | > 32 | 4 | – | – | – |
| CC(C)=CCC/C(C)=C/CC/C(C)=C/C[n+]1cn(C)c2ncnc(N)c21.[Cl-] | < 4.10 | – | < 4.10 | – | < 4.10 | < 4.10 | 13 | > 32 | > 32 | – | – | – |
| CC(C)=CCC/C(C)=C\CC/C(C)=C/C[n+]1cn(C)c2ncnc(N)c21.[Cl-] | – | – | – | – | – | – | 8 | > 32 | 32 | – | – | – |
| CO/N=c1\[nH]cnc2c1[n+](C/C=C(\C)CC/C=C(\C)CC/C=C(\C)CCC=C(C)C)cn2C(C)C | 6.05 | – | 5.61 | 1.56 | 5.96 | 5.69 | 100 | – | – | – | – | – |
| COc1cccc2c1C(=O)c1c(O)c3c(c(O)c1C2=O)C[C@@](O)(C(=O)CO)C[C@@H]3O[C@H]1C[C@H](N)[C@H](O)[C@H](C)O1 [DOXORUBICIN] | 6.89 | – | 4.85 | – | 6.96 | 6.74 | – | – | – | – | – | – |
| CC(C)=CCC/C(C)=C/CC/C(C)=C/CC/C(C)=C/Cn1cnc2ncnc(Cl)c21 | 5.28 | – | 5.17 | – | 5.29 | 5.17 | 33 | > 32 | > 32 | – | – | – |
| Cn1c[n+](Cc2ccccc2)c2ccccc21 | – | – | – | – | – | – | 19 | – | – | – | – | – |
